The values below come from ChEMBL document CHEMBL4330106, “A new class of pentapeptide KISS1 receptor agonists with hypothalamic-pituitary-gonadal axis activation” (Bioorg Med Chem Lett, 2019).

Activity calls are given as the source filed them. No cut-off for these calls is given here.

Data set [1] can be described thus: Stability in Sprague-Dawley rat serum assessed as parent compound remaining at 10 ug/ml measured after 120 mins by LC-MS/MS analysis. The data set is classed as ADME, cell-free. Particulars: read-out: Stability. A digest of the protocol: (§1)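 10 µL of 10 μg/mL aqueous peptide stock added to 990 μL pre-warmed SD rat serum (final 0.1 μg/mL), 37 °C. Aliquots taken at 0, 5, 15, 30, 60, 120 min. Quenched with formic acid/methanol and acetonitrile, centrifuged, internal standard added, quantified by LC/MS/MS. Result is percent remaining; n = 2.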

The nature of data set [2]: Stability in Sprague-Dawley rat serum assessed as parent compound remaining at 10 ug/ml measured after 60 mins by LC-MS/MS analysis. Particulars: read-out: Stability. The data set is classed as ADME, cell-free. The gist of the method:
as §1

In data set [3] the target is KiSS-1 receptor (Homo sapiens, UniProt Q969F8). As to the kind of experiment: Agonist activity at human KISS1R expressed in CHO cells assessed as increase in calcium mobilization measured at 2 secs interval for 2 mins by fluo-4 NW dye based FLIPR assay. The data set is classed as functional, cell-based. A digest of the protocol:
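Ligand-induced Ca2+ rise in CHO cells expressing human KISS1R, read on a fluorometric imaging plate reader (FLIPR); agonist potency reported as EC50 (nM).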
(Calcium assays in cells follow changes in intracellular calcium, usually with a dye or a luminescent sensor.)

The nature of data set [4]: Stability in Sprague-Dawley rat serum assessed as parent compound remaining at 10 ug/ml measured immediately by LC-MS/MS analysis. The data set is classed as ADME, cell-free. Conditions: read-out: Stability. A digest of the protocol: as §1
A short description of data set [5]: Stability in Sprague-Dawley rat serum assessed as parent compound remaining at 10 ug/ml measured after 30 mins by LC-MS/MS analysis. The data set is classed as ADME, cell-free. Particulars: read-out: Stability. A digest of the protocol: as §1
A short description of data set [6]: Stability in Sprague-Dawley rat serum assessed as parent compound remaining at 10 ug/ml measured after 15 mins by LC-MS/MS analysis. The data set is classed as ADME, cell-free. Particulars: read-out: Stability. The gist of the method: as §1
Data set [7] can be described thus: Half life in Sprague-Dawley rat serum at 10 ug/ml by LC-MS/MS analysis. The data set is classed as ADME, cell-free. A digest of the protocol: as §1
Data set [8] in a line: Stability in Sprague-Dawley rat serum assessed as parent compound remaining at 10 ug/ml measured after 5 mins by LC-MS/MS analysis. Conditions: read-out: Stability. The data set is classed as ADME, cell-free. A digest of the protocol:
as §1

Data set [9] in a line: Drug uptake in Crl:CD(SD) rat plasma administered via subcutaneous osmotic pumps every 1 hr after 6 days by LC/MS analysis. Particulars: sc, 144 h. The data set is classed as ADME, cell-free. A digest of the protocol:
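9-week-old male Crl:CD (SD) rats (five per group) implanted subcutaneously with osmotic pumps of 5, 10 or 20 mM aqueous peptide, delivering 5, 10, 20 nmol/h for 6 days. Steady-state plasma measured by LC/MS after protein precipitation with organic solvent; mean ± SD.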

Data set [10] is described as follows: Solubility of the compound in saline. The data set is classed as physicochemical.
Data set [11] is described as follows: Retention time of the compound by reverse-phase HPLC method. The data set is classed as physicochemical. The gist of the method:
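RP-HPLC on C18 monolith column. Linear gradient of 0.1% TFA water / 0.1% TFA acetonitrile, A/B 95/5 to 35/65 over 10 min, 3.0 mL/min.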

Data set [12] in a line: Solubility of the compound in water. The data set is classed as physicochemical.
Data set [13] has as its system Rattus norvegicus. As to the kind of experiment: Stimulation of plasma luteinizing hormone release in sc dosed Crl:CD(SD) rat administered as single bolus dose measured after 1 to 8 hrs. The data set is classed as functional, organism-based. The gist of the method:
(§2)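 Single subcutaneous bolus of 10, 100 or 1000 nmol/kg in 9-week-old male Crl:CD (SD) rats, n = 5, saline vehicle. Plasma LH measured 1, 2, 4 and 8 h post-dose. AUC0–8h (ng·h/mL) calculated per rat. One-tailed Williams' test versus vehicle; mean ± SD.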

Data set [14] addresses KiSS-1 receptor (Rattus norvegicus, UniProt Q924U1). Briefly: Agonist activity at rat KISS1R.
The subject of data set [15] is Rattus norvegicus. As to the kind of experiment: Increase in plasma luteinizing hormone AUC (0 to 8 hrs) in Crl:CD(SD) rat at 100 nmol/kg, sc administered as single bolus dose. The data set is classed as functional, organism-based. The gist of the method:
as §2

The test system of data set [16] is Rattus norvegicus. Briefly: Suppression of plasma testosterone level in Crl:CD(SD) rat at 5 to 20 nmol/hr administered via subcutaneous osmotic pumps measured after 6 days by radioimmunoassay. The data set is classed as ADME, organism-based. Conditions: in vivo, sc, 144 h. The gist of the method: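 Five 9-week-old male Crl:CD (SD) rats per group received continuous subcutaneous infusion by osmotic pump for 6 days: leuprolide 2 nmol/h, or test peptide 5, 10, 20 nmol/h from 5–20 mM aqueous solution. Plasma testosterone measured by radioimmunoassay. Distilled-water control; Dunnett's test; mean ± SD.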

Sequence of KiSS-1 receptor (Homo sapiens, UniProt Q969F8) (Q969F8 whole entry): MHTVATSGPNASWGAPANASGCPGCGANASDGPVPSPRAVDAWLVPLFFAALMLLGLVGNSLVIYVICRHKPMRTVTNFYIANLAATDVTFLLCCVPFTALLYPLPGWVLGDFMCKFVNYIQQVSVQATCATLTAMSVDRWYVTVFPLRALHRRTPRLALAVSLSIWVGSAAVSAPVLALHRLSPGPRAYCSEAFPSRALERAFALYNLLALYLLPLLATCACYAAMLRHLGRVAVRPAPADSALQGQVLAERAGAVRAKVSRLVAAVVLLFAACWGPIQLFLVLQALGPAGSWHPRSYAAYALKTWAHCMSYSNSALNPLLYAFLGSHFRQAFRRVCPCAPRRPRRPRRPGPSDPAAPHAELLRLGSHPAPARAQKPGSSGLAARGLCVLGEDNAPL
Sequence of KiSS-1 receptor (Rattus norvegicus, UniProt Q924U1) (Q924U1 whole entry): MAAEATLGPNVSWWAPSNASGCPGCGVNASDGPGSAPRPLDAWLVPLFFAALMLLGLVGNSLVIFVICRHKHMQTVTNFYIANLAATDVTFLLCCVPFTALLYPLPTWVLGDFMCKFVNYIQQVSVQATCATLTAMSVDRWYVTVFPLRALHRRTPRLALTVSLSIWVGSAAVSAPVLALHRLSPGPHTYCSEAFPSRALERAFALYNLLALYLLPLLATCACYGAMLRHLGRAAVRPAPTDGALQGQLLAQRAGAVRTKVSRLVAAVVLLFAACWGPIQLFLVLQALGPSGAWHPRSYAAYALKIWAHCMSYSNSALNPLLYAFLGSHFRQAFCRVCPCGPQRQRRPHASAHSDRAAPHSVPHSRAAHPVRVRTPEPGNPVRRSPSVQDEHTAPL

For orientation: EC50 means the midpoint of the concentration-response curve. The half-life is how long it takes for the measured level to halve. High values mean slow decline, low ones rapid decline. On to `CC(C)C[C@H](NC(=O)CNC(=O)[C@H](Cc1ccccc1)NC(=O)[C@H](CO)NC(=O)[C@H](CC(N)=O)NC(=O)[C@H](Cc1c[nH]c2ccccc12)NC(=O)[C@H](CC(N)=O)NC(=O)[C@@H](N)Cc1ccc(O)cc1)C(=O)N[C@@H](CCCNC(=N)N)C(=O)N[C@@H](Cc1ccccc1)C(N)=O` [KISSPEPTIN-10], for which, in data set [1], the remaining at 2 h, 10 ug/ml is below 0.5%. Further, in data set [2], the remaining at 1 h, 10 ug/ml is below 0.5%. Besides, the EC50 at KiSS-1 receptor [3] stood at 0.087 nM. The remaining at 0 min, 10 ug/ml in data set [4] was determined as 100%. In addition, the remaining at 0.5 h, 10 ug/ml in data set [5] is below 0.5%. The remaining at 0.25 h, 10 ug/ml in [6] is below 0.5%. Further, in [7], the half-life at 10 ug/ml was below 5 min. Further, in [8], the remaining at 5 min, 10 ug/ml is 1.5%.
The term solubility denotes the concentration that dissolves in the medium under given conditions. As for `CNC(=N)NCCC[C@H](NC(=O)[C@H](CC(C)C)NC(=O)NNC(=O)[C@H](Cc1ccccc1)NC(=O)c1ccncc1)C(=O)N[C@@H](Cc1c[nH]c2ccccc12)C(N)=O`, in data set [9], the Drug uptake entry was “Dose-dependent effect”. The solubility is above 1 mg/mL in [10] and above 20 mg/mL in data set [12]. In addition, the values for the EC50 at KiSS-1 receptor [3] and at KiSS-1 receptor [14] were 0.068 nM and 1.2 nM, respectively. Besides, the Retention_time in data set [11] was determined as 4.48 min. Besides, the Activity entry was “Dose-dependent effect” in the data set with Rattus norvegicus [13] and “Non-Toxic” in the data set on Rattus norvegicus [16]. Moreover, the outcome in the data set with Rattus norvegicus [15] was Active.
